Measured values taken from ChEMBL document CHEMBL4616671, “Identification of N-Phenyl-7H-pyrrolo[2,3-d]pyrimidin-4-amine Derivatives as Novel, Potent, and Selective NF-κB Inducing Kinase (NIK) Inhibitors for the Treatment of Psoriasis” (J Med Chem, 2020).
Active and inactive are the calls of the source. The calls are words filed in the database; no cut-off is given here.

Columns and labels:
[1] = Intrinsic hepatic clearance in rat; type: ADME; conditions: in vivo
In short: (§1)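 Scaled from microsomal intrinsic clearance: CLint,in vitro × microsomal protein per g liver × liver weight per kg body weight.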

Mus musculus = assay: Protection against IMQ-induced dermatitis in C57 mouse model of psoriasis assessed as reduction in invasive erythema at 60 to 120 mg/kg, ig administered once daily starting from day 3 post IMQ-challenge and measured 2 days post-last dose of IMQ; type: functional, organism-based
In short: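 C57 mice given 5% imiquimod cream on the back once daily for 7 days; intragastric dosing 60 or 120 mg/kg once daily from day 3 to end, n = 6 per group. Dorsal skin phenotype assessed by imaging.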

J774 = assay: Antiinflammatory activity in mouse J774 cells assessed as inhibition of LPS-induced NO production at 1 uM preincubated for 2 hrs followed by LPS stimulation and measured after 22 hrs by Griess reagent based assay relative to control; type: functional
In short: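 J774 macrophages seeded at 2*10^4 cells/mL, 24 h at 37 °C 5% CO₂; compound in DMSO at 1 µM, 3 replicate wells, 2 h pre-incubation, then LPS at 1 ug/mL final for 22 h. Supernatant nitrite read with Griess reagent at 540 nm against a sodium nitrite standard curve. Inhibition % = (model − compound)/(model − control) NO ×100; mean ± SD, three independent experiments.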

[2] = Initial plasma concentration in Sprague-Dawley rat at 1 mg/kg, iv administered as single bolus dose by LC-MS/MS analysis; type: ADME, organism-based
[3] = Intrinsic hepatic clearance in monkey; type: ADME, Macaca mulatta; conditions: rhesus monkey, in vivo; in short: as §1
Homo sapiens = species on record: Homo sapiens; assay: Selectivity ratio of IC50 for human LRRK2 to IC50 for human NIK
[4] = molecular target: Mitogen-activated protein kinase kinase kinase 14 (Homo sapiens, UniProt Q99558); assay: Inhibition of NIK in human BEAS2B cells assessed as reduction in LPS-induced IL-6 level preincubated for 8 hrs followed by LPS stimulation and measured after 24 hrs by ELISA; type: cell-based
Chain of Mitogen-activated protein kinase kinase kinase 14 (Q99558 whole entry, looked up): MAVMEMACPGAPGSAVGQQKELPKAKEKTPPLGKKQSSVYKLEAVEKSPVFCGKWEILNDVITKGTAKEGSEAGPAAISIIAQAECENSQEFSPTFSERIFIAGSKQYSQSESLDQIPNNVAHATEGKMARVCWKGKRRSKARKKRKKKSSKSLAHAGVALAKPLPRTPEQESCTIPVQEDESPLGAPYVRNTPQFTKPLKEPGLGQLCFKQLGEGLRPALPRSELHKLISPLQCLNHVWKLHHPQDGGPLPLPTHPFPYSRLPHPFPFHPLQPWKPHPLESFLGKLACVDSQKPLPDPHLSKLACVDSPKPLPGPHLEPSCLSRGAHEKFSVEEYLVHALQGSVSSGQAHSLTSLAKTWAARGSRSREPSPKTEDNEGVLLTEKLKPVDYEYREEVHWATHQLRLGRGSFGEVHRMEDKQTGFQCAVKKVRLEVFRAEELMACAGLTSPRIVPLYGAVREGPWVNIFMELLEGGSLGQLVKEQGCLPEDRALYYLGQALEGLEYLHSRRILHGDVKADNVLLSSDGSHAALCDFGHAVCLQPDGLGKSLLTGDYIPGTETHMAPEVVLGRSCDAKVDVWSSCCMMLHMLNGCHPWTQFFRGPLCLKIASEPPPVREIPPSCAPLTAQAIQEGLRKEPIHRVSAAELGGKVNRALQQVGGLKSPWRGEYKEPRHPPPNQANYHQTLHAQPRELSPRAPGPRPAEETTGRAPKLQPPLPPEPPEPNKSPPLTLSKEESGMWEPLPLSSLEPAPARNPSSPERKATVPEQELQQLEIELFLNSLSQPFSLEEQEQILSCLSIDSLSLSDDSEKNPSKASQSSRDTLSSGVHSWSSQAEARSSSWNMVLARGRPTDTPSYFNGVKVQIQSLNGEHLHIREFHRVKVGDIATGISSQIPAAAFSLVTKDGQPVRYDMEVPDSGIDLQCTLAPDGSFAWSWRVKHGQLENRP
In short: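 BEAS-2B cells were grown in DMEM with 10% FBS, seeded at 5000 cells/well, and cultured 24 h at 37 °C in 5% CO2. Compounds were given at 7 concentrations from 10 μM to 0.014 μM (3 replicate wells), with dexamethasone as positive control. After 8 h, LPS (20 μg/mL solution) was added for 24 h. Supernatant IL-6 was read by human IL-6 ELISA; two biological replicates.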

[5] = molecular target: NT-3 growth factor receptor (Homo sapiens, UniProt Q16288); assay: Inhibition of human TRKC using poly[Glu:Tyr] (4:1) as substrate in presence of [gamma33P]ATP by hotspot assay
Chain of NT-3 growth factor receptor (Q16288 whole entry): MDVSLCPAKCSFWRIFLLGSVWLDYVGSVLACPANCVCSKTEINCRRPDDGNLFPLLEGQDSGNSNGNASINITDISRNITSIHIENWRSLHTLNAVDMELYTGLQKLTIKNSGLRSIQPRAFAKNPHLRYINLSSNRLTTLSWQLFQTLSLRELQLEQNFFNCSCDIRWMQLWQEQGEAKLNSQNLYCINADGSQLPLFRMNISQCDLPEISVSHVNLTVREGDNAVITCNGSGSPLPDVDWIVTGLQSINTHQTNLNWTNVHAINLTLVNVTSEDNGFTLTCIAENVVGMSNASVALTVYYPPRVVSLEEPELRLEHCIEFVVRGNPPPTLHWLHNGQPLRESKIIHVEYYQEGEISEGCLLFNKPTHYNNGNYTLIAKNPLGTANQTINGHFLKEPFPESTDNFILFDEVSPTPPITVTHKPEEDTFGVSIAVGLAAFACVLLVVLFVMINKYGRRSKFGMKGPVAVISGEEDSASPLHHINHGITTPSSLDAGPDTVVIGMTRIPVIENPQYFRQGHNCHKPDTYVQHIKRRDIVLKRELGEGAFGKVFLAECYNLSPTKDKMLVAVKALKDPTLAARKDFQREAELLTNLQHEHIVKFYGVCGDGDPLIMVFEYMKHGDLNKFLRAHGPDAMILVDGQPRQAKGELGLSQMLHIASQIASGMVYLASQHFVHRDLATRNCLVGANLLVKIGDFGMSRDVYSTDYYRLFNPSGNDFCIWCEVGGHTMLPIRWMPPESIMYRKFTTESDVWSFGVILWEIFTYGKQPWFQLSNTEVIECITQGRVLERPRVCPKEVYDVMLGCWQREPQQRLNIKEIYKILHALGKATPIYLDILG

[6] = Oral bioavailability in Sprague-Dawley rat at 10 mg/kg administered via gavage by LC-MS/MS analysis; type: ADME, organism-based; conditions: in vivo
[7] = Tmax in Sprague-Dawley rat at 10 mg/kg, po administered via gavage by LC-MS/MS analysis; type: ADME, organism-based; conditions: in vivo
In short: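 SD rats, 3 per group. Single IV bolus at 1 mg/kg in DMSO:PEG200:saline 20:20:60 (0.2 mg/mL), or oral gavage at 10 mg/kg as suspension in 0.5% CMC-Na/0.2% Tween 80 (1 mg/mL). Plasma protein-precipitated with acetonitrile containing internal standards, then quantified by LC-MS/MS. Parameters derived by noncompartmental analysis. Mean ± SD.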

[8] = molecular target: Tyrosine-protein kinase JAK1 (Homo sapiens, UniProt P23458); assay: Inhibition of human JAK1 using poly[Glu:Tyr] (4:1) as substrate in presence of [gamma33P]ATP by hotspot assay
Chain of Tyrosine-protein kinase JAK1 (P23458 whole entry): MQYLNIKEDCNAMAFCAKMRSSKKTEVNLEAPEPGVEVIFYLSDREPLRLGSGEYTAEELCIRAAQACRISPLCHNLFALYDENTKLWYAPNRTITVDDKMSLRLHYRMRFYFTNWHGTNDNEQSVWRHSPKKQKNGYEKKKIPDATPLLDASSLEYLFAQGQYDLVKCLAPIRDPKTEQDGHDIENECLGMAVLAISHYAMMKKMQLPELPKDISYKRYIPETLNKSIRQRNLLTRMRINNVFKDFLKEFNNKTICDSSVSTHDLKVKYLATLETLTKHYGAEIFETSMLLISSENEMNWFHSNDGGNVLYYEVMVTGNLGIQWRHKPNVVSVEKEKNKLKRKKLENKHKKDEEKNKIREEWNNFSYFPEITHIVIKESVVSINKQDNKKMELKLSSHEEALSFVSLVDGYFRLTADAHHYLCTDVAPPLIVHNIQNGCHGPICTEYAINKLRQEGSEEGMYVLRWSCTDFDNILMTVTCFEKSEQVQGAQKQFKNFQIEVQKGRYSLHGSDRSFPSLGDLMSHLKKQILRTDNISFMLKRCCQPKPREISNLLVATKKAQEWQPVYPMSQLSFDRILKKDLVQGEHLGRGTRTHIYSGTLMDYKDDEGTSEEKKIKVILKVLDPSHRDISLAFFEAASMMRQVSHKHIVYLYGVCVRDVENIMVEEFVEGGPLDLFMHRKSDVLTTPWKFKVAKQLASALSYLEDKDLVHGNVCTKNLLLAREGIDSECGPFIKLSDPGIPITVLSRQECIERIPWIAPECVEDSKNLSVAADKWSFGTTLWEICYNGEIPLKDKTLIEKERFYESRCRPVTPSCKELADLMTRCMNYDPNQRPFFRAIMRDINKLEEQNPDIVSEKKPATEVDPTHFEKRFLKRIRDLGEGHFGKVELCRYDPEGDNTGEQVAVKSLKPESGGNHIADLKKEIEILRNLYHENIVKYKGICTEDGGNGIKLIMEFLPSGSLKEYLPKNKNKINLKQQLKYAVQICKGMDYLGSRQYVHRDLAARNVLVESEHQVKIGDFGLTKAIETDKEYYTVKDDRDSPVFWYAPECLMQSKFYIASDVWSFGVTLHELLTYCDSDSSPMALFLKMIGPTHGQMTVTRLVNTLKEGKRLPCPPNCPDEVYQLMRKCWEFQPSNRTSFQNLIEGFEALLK

[9] = Intrinsic clearance in rat liver microsomes assessed as per mg of protein incubated for 10 mins followed by potassium phosphate buffer addition and measured after 5 to 60 mins by LC-MS/MS analysis; type: ADME, Microsome; conditions: read-out: CLH
In short: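 Rat, dog, monkey or human liver microsomes pre-incubated with compound at 37 °C for 10 min; reaction started after pre-warming and stopped at 5, 15, 30, 60 min with chilled quench containing tolbutamide and labetalol. No-cofactor control in 100 mM potassium phosphate for 60 min. LC-MS/MS analysis; first-order fit: k = −slope, T1/2 = 0.693/k, CLint = k/microsomal protein concentration.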

- CLH [1]: 81 mL/min/kg
- C0 [2]: 377 ng/mL
- CLH [3]: 111 mL/min/kg
- Ratio IC50 (Homo sapiens): 4 to 20
- inhibition [4]: Dose-dependent effect
- IC50 [5]: 50.1 nM
- bioavailability [6]: 64%
- Tmax [7]: 50 min
- IC50 [8]: 183 nM
- microsomal CLint [9]: 45 µL/min/mg
Structure (SMILES): CC(O)(C#Cc1ccc(N2CCOCC2)c(Nc2ncnc3[nH]ccc23)c1)c1nccs1 (racemic)
- Activity (Mus musculus): Active
- inhibition at 1 µM (J774): 86.3%
